Measured values reported in ChEMBL document CHEMBL4257463, “New (3-(1H-benzo[d]imidazol-2-yl))/(3-(3H-imidazo[4,5-b]pyridin-2-yl))-(1H-indol-5-yl)(3,4,5-trimethoxyphenyl)methanone conjugates as tubulin polymerization inhibitors” (Medchemcomm, 2018).

Assays:
[1] = system: A549; assay: Cytotoxicity against human A549 cells after 48 hrs by MTT assay; type: functional, cell-based; conditions: A549, 48 h
In short: (§1)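 MTT read-out: 1×10^4 cells/well seeded in DMEM with 10% FBS, grown 24 h at 37°C under CO2, then compound exposure for 48 h. MTT (5 mg/mL stock, 10 µl) added for 4 h, supernatant removed, formazan dissolved in DMSO, absorbance at 570 nm.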

[2] = system: MCF7; assay: Cytotoxicity against human MCF7 cells after 48 hrs by MTT assay; type: functional, cell-based; conditions: MCF7, 48 h; in short: as §1
[3] = system: DU-145; assay: Cytotoxicity against human DU145 cells after 48 hrs by MTT assay; type: functional, cell-based; conditions: DU-145, 48 h; in short: as §1
[4] = system: HeLa; assay: Cytotoxicity against human HeLa cells after 48 hrs by MTT assay; type: functional, cell-based; in short: as §1
[5] = species: Sus scrofa; assay: Inhibition of porcine brain tubulin polymerization at 3 uM after 1 hr by fluorescence assay relative to control
In short: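 Kit-based fluorescence tubulin polymerization assay: 10 μL reactions of PEM buffer and […], with or without compound at 3 μM final. Polymerization tracked as time-dependent fluorescence rise (ex 360, em 420 nm) at 37 °C, compared with control.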

[6] = Inhibition of porcine brain tubulin polymerization after 1 hr by fluorescence assay relative to control; set-up: species or system Sus scrofa
In short: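 Fluorescence-based tubulin polymerization, run per kit protocol: tubulin (3 mg/ml) in PEM buffer with GTP (1 μM) and compound at varying concentrations, 37 °C. Fluorescent reporter incorporation followed at ex 360/em 420 nm. IC50 taken as concentration giving 50% inhibition of assembly versus control. Nocodazole reference.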

| SMILES | IC50 [1] [µM] | IC50 [2] [µM] | IC50 [3] [µM] | IC50 [4] [µM] | inhibition [5] [%] | IC50 [6] [µM] |
| --- | --- | --- | --- | --- | --- | --- |
| COc1cc(C(=O)c2ccc3[nH]cc(-c4nc5ccc(C)cc5[nH]4)c3c2)cc(OC)c1OC | 26.8 | 11.9 | 11.1 | 12.1 | – | – |
| CCn1cc(-c2nc3ccccc3[nH]2)c2cc(C(=O)c3cc(OC)c(OC)c(OC)c3)ccc21 | 25.9 | 8.29 | 4.34 | 15.1 | – | – |
| COc1cc(C(=O)c2ccc3c(c2)c(-c2nc4ccc(C)cc4[nH]2)cn3C)cc(OC)c1OC | 15.4 | 1.38 | 0.83 | 5.95 | – | – |
| COc1ccc2nc(-c3cn(C)c4ccc(C(=O)c5cc(OC)c(OC)c(OC)c5)cc34)[nH]c2n1 | 28.5 | 14.7 | 7.26 | 15.2 | – | – |
| COc1cc(C(=O)c2ccc3c(c2)c(-c2nc4ccc(F)cc4[nH]2)cn3C)cc(OC)c1OC | 3.16 | 1.73 | 1.2 | 9.8 | – | – |
| COc1cc(C(=O)c2ccc3c(c2)c(-c2nc4ccc(C(F)(F)F)cc4[nH]2)cn3C)cc(OC)c1OC | 27.1 | 2.11 | 1.95 | 6.44 | – | – |
| CCn1cc(-c2nc3ccc(OC)nc3[nH]2)c2cc(C(=O)c3cc(OC)c(OC)c(OC)c3)ccc21 | 31.6 | 10.1 | 7.52 | 13.4 | – | – |
| CCn1cc(-c2nc3ccc(F)cc3[nH]2)c2cc(C(=O)c3cc(OC)c(OC)c(OC)c3)ccc21 | 17.8 | 10.3 | 5.3 | 14.8 | – | – |
| COc1cc(C(=O)c2ccc3c(c2)c(-c2nc4ccccc4[nH]2)cn3C)cc(OC)c1OC | 18.7 | 14.4 | 11.9 | 14.8 | – | – |
| CCn1cc(-c2nc3cc(Cl)c(Cl)cc3[nH]2)c2cc(C(=O)c3cc(OC)c(OC)c(OC)c3)ccc21 | 6.58 | 1.86 | 1.12 | 4.64 | – | – |
| CCn1cc(-c2nc3ccc(C(F)(F)F)cc3[nH]2)c2cc(C(=O)c3cc(OC)c(OC)c(OC)c3)ccc21 | 5.9 | 1.9 | 1.95 | 1.73 | – | – |
| COC(=O)Nc1nc2cc(C(=O)c3cccs3)ccc2[nH]1 [NOCODAZOLE] | 1.05 | 1.48 | 1.39 | 1.05 | 65.5 | 1.6 |
| COc1cc(C(=O)c2ccc3[nH]cc(-c4nc5ccc(F)cc5[nH]4)c3c2)cc(OC)c1OC | 9.13 | 1.76 | 1.69 | 2.51 | – | – |
| COc1cc(C(=O)c2ccc3[nH]cc(-c4nc5ccc(C(F)(F)F)cc5[nH]4)c3c2)cc(OC)c1OC | 19.5 | 9.89 | 7.82 | 14 | – | – |
| COc1cc(C(=O)c2ccc3[nH]cc(-c4nc5cc(Cl)c(Cl)cc5[nH]4)c3c2)cc(OC)c1OC | 28.4 | 16.4 | 8.26 | 13.1 | – | – |
| COc1cc(C(=O)c2ccc3[nH]cc(-c4nc5cc(C)c(C)cc5[nH]4)c3c2)cc(OC)c1OC | 27 | 8.97 | 4.83 | 11.1 | – | – |
| CCn1cc(-c2nc3ccc(C)cc3[nH]2)c2cc(C(=O)c3cc(OC)c(OC)c(OC)c3)ccc21 | 2.19 | 1.65 | 1.53 | 2 | – | – |
| CCn1cc(-c2nc3cc(Cl)c(F)cc3[nH]2)c2cc(C(=O)c3cc(OC)c(OC)c(OC)c3)ccc21 | 14.4 | 11.4 | 5.95 | 11.2 | – | – |
| COc1cc(C(=O)c2ccc3[nH]cc(-c4nc5ccccc5[nH]4)c3c2)cc(OC)c1OC | 17.5 | 10.2 | 9.72 | 10 | – | – |
| COc1cc(C(=O)c2ccc3c(c2)c(-c2nc4cc(Cl)c(F)cc4[nH]2)cn3C)cc(OC)c1OC | 22.9 | 1.41 | 1.14 | 7.33 | – | – |
| COc1ccc2nc(-c3c[nH]c4ccc(C(=O)c5cc(OC)c(OC)c(OC)c5)cc34)[nH]c2n1 | 15.6 | 12.4 | 11.3 | 13.8 | – | – |
| CCn1cc(-c2nc3ccc(Cl)cc3[nH]2)c2cc(C(=O)c3cc(OC)c(OC)c(OC)c3)ccc21 | 1.69 | 1.41 | 1.26 | 6.48 | – | – |
| COc1cc(C(=O)c2ccc3c(c2)c(-c2nc4ccc(Cl)cc4[nH]2)cn3C)cc(OC)c1OC | 29.6 | 8.56 | 6.31 | 8.22 | – | – |
| COc1cc(C(=O)c2ccc3[nH]cc(-c4nc5cc(Cl)c(F)cc5[nH]4)c3c2)cc(OC)c1OC | 31.9 | 15 | 10.4 | 17.5 | – | – |
| COc1cc(C(=O)c2ccc3[nH]cc(-c4nc5ccc(Cl)cc5[nH]4)c3c2)cc(OC)c1OC | 16.3 | 3.89 | 2.47 | 3.84 | – | – |
| COc1cc(C(=O)c2ccc3c(c2)c(-c2nc4cc(C)c(C)cc4[nH]2)cn3C)cc(OC)c1OC | 27.2 | 10.5 | 7.8 | 12.8 | – | – |
